Assays:
[1] = molecular target: T1, 3-hydroxy-3-methylglutaryl-coenzyme A reductase (Rattus norvegicus, UniProt P51639); test: Inhibition of HMG-CoA reductase in rat liver microsomes; design: species or system Microsome; details: read-out: I50
T1 sequence (P51639 whole entry): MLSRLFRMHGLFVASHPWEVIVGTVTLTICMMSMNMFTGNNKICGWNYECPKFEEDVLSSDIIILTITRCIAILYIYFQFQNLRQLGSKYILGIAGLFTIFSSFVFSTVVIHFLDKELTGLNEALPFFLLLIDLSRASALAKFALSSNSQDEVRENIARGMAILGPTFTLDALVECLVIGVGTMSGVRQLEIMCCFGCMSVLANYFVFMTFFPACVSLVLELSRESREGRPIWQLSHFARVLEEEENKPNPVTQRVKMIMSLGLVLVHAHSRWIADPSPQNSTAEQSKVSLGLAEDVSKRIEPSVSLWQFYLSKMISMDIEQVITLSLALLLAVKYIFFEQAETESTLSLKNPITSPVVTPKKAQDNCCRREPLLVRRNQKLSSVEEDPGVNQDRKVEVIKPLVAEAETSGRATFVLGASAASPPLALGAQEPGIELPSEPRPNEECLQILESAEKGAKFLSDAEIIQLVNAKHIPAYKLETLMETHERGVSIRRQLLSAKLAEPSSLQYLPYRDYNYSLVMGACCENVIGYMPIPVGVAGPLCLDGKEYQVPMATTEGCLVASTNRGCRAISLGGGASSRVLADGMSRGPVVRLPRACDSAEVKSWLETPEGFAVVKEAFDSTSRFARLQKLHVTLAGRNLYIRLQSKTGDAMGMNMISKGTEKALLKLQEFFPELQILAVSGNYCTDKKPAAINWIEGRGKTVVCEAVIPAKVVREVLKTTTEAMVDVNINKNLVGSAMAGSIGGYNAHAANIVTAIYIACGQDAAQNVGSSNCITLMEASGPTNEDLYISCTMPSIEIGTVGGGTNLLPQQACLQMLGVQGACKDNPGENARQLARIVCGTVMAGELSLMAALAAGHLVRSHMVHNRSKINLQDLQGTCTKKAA
Procedure, shortened: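 Rat liver microsomes (0.068 mg protein) in 150 mM phosphate pH 6.8, 180 mM KCl, 16 mM EDTA, 9 mM DTT, 10.0 mM glucose 6-phosphate, 2.1 mM NADP, G6P dehydrogenase, 20 μM (R,S)-[3-14C]HMG-CoA. Lactones were preincubated 30 min at 37 °C for ring opening. Inhibitors were given in DMSO. Reaction stopped with KOH; initial mevalonate rate measured. Four concentrations over four log units, in duplicate; I50 extrapolated from %inhibition vs log concentration.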

[2] = molecular target: T1, 3-hydroxy-3-methylglutaryl-coenzyme A reductase; test: Binding affinity against HMG-CoA reductase in rat liver microsomes; design: species or system Microsome
Procedure, shortened: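 Rat liver microsomes (Edwards preparation, stored at -78 °C), 1.3 mg (0.068 mg protein) per 500 μL assay; 150 mM phosphate pH 6.8, 180 mM KCl, 16 mM Na2EDTA, 9 mM DTT, 10.0 mM glucose 6-phosphate, 2.1 mM NADP, 2 U G6P dehydrogenase, 20 μM (R,S)-[3-14C]HMG-CoA; lactones preincubated 30 min at 37 °C for ring opening; inhibitors in DMSO; KOH stop; four concentrations in duplicate; I50 extrapolated from %inhibition vs log concentration.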

| SMILES | IC50 [1] [µM] | Ki [2] [µM] |
| --- | --- | --- |
| CC[C@H](C)C(=O)O[C@H]1CCC=C2C=C[C@H](C)[C@H](CC[C@@H]3C[C@H](O)CC(=O)O3)C21 (some centres not stated) | 4 |  |
| CC[C@H](C)C(=O)O[C@@H]1CCC=C2C=C[C@@H](C)[C@@H](COC(=O)C[C@@H](O)CC(=O)O)[C@@H]21 | > 25 |  |
| CC[C@H](C)C(=O)O[C@@H]1CCC=C2C=C[C@@H](C)[C@@H](CC[C@H]3C[C@@H](O)CC(=O)O3)[C@@H]21 | 79 |  |
| CC[C@H](C)C(=O)O[C@H]1CCC=C2C=C[C@H](C)[C@H](CC[C@H]3C[C@H](O)CC(=O)O3)C21 (some centres not stated) | 2 |  |
| CC[C@H](C)C(=O)O[C@@H]1CCC=C2C=C[C@@H](C)[C@@H](CC[C@@H]3C[C@@H](O)CC(=O)O3)[C@@H]21 | 10 |  |
| CC[C@H](C)C(=O)O[C@@H]1CCC=C2C=C[C@@H](C)[C@@H](COC(=O)C[C@H](O)CC(=O)O)[C@@H]21 | 25 |  |
| CC[C@H](C)C(=O)O[C@H]1C[C@@H](C)C[C@@H]2C=C[C@H](C)[C@H](/C=C/C(=O)C[C@@H](O)CC(=O)O)C12 (some centres not stated) | 0.32 |  |
| CC[C@H](C)C(=O)O[C@H]1C[C@@H](C)C[C@@H]2C=C[C@H](C)[C@H](CC[C@@H]3C[C@@H](O)CC(=O)O3)C12 (some centres not stated) | 0.0016 |  |
| CC[C@H](C)C(=O)O[C@H]1CCC=C2C=C[C@H](C)[C@H](CC[C@H]3C[C@@H](O)CC(=O)O3)C21 (some centres not stated) | 2 |  |
| CC[C@H](C)C(=O)O[C@H]1CCC=C2C=C[C@H](C)[C@H](COC(=O)C[C@H](O)CC(=O)O)[C@H]21 | 5 |  |
| CC[C@H](C)C(=O)O[C@H]1CCC=C2C=C[C@H](C)[C@H](COC(=O)CCCC(=O)O)C21 (some centres not stated) | 7.1 |  |
| CC[C@H](C)C(=O)O[C@H]1CCC=C2C=C[C@H](C)[C@H](CCC(=O)C[C@@H](O)CC(=O)O)[C@H]21 | 0.032 |  |
| CC[C@H](C)C(=O)O[C@H]1CCC=C2C=C[C@H](C)[C@H](/C=C/C(=O)C[C@@H](O)CC(=O)O)[C@H]21 | 0.63 |  |
| CC[C@H](C)C(=O)O[C@H]1CCC=C2C=C[C@H](C)[C@H](COC(=O)C[C@@H](O)CC(=O)O)[C@H]21 | 0.63 |  |
| CC[C@H](C)C(=O)O[C@@H]1CCC=C2C=C[C@@H](C)[C@@H](COC(=O)CCCC(=O)O)[C@@H]21 | 110 |  |
| CC[C@H](C)C(=O)O[C@H]1CCC=C2C=C[C@H](C)[C@H](CC[C@@H]3C[C@@H](O)CC(=O)O3)[C@H]21 [MEVASTATIN] | 0.013 | 0.0014 |
